Test results as given in ChEMBL document CHEMBL2440111, “Overcoming doxorubicin-resistance in the NCI/ADR-RES model cancer cell line by novel anthracene-9,10-dione derivatives” (Bioorg Med Chem Lett, 2013).
Activity calls are given as the source filed them. No cut-off for these calls is given here.

Key:
NCI/ADR-RES [1] = assay: Antiproliferative activity against human NCI/ADR-RES cells at 20 uM after 72 hrs by MTT assay; assay type: functional
Outline: (§1)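 Each cell line in the panel was treated with 20 µM compound, with doxorubicin as reference. Exponentially growing cells were grown at 37 °C in 5% CO2. MTT read-out served as a surrogate of viable cell number, expressed as % inhibition versus an untreated control. Values are mean ± SD of three independent experiments.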

U2OS [2] = assay: Antiproliferative activity against human U2OS cells at 20 uM after 72 hrs by MTT assay; assay type: functional; outline: as §1
LNCaP [3] = assay: Antiproliferative activity against human LNCAP cells at 20 uM after 72 hrs by MTT assay; assay type: functional; outline: as §1
MIA PaCa-2 [4] = assay: Antiproliferative activity against human MIAPaCa2 cells at 20 uM after 72 hrs by MTT assay; assay type: functional; conditions: MIA PaCa-2, 72 h; outline: as §1
DU-145 [5] = assay: Antiproliferative activity against human DU145 cells at 20 uM after 72 hrs by MTT assay; assay type: functional; conditions: DU-145, 72 h; outline: as §1
PC-3 [6] = assay: Antiproliferative activity against human PC3 cells at 20 uM after 72 hrs by MTT assay; assay type: functional; conditions: PC-3, 72 h; outline: as §1
[7] = Antiproliferative activity against human Caov3 cells at 20 uM after 72 hrs by MTT assay; assay type: functional; conditions: Caov-3, 72 h; outline: as §1
BXPC-3 [8] = assay: Antiproliferative activity against human BxPC3 cells at 20 uM after 72 hrs by MTT assay; assay type: functional; conditions: BXPC-3, 72 h; outline: as §1
[9] = Antiproliferative activity against human […] cells at 20 uM after 72 hrs by MTT assay; assay type: functional; outline: as §1
OVCAR-8 [10] = assay: Antiproliferative activity against human OVCAR8 cells at 20 uM after 72 hrs by MTT assay in presence of N-acetylcysteine; assay type: functional, cell-based
OVCAR-8 [11] = assay: Antiproliferative activity against human OVCAR8 cells at 20 uM after 72 hrs by MTT assay; assay type: functional; conditions: OVCAR-8, 72 h; outline: as §1
OVCAR-8 [12] = assay: Antiproliferative activity against human OVCAR8 cells at 20 uM after 72 hrs by MTT assay in presence of glutathione; assay type: functional, cell-based
OVCAR-8 [13] = assay: Antiproliferative activity against human OVCAR8 cells after 72 hrs by MTT assay; assay type: functional, cell-based; conditions: OVCAR-8, 72 h
Outline: (§2)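 Cells kept in exponential growth at 37 °C in humidified 5% CO2 with 2 mM L-glutamine, mycoplasma-checked. Compounds were applied over a dose range and viability was read by MTT relative to an untreated control. IC50 is the concentration giving a 50% decrease in viability. Values are mean ± SD of three independent experiments.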

BXPC-3 [14] = assay: Antiproliferative activity against human BxPC3 cells after 72 hrs by MTT assay; assay type: functional, cell-based; conditions: BXPC-3, 72 h; outline: as §2
NCI/ADR-RES [15] = assay: Antiproliferative activity against human NCI/ADR-RES cells at 20 uM after 72 hrs by MTT assay in presence of glutathione; assay type: functional
Outline: (§3)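 NCI/ADR-RES cells were pretreated for 2 h with 5 mM N-acetylcysteine or glutathione. Compound at 20 µM was then added for 72 h, with doxorubicin as positive control. Percent inhibition was measured by MTT.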

U2OS [16] = assay: Antiproliferative activity against human U2OS cells after 72 hrs by MTT assay; assay type: functional, cell-based; outline: as §2
NCI/ADR-RES [17] = assay: Antiproliferative activity against human NCI/ADR-RES cells after 72 hrs by MTT assay; assay type: functional, cell-based; outline: as §2
NCI/ADR-RES [18] = assay: Inhibition of colony formation in human NCI/ADR-RES cells after 24 hrs; assay type: functional, cell-based
Outline: (§4)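 NCI/ADR-RES cells were seeded at 100 cells/well and left to attach overnight. Serial compound dilutions were applied for 24 h, then washed out. Colonies grew in drug-free medium for 8-10 days and were fixed with 1% glutaraldehyde and stained with 2% crystal violet, 30 min each. Colonies were imaged and counted versus untreated control; values are means of ≥3 independent experiments.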

MIA PaCa-2 [19] = assay: Antiproliferative activity against human MIAPaCa2 cells after 72 hrs by MTT assay; assay type: functional, cell-based; conditions: MIA PaCa-2, 72 h; outline: as §2
PC-3 [20] = assay: Antiproliferative activity against human PC3 cells after 72 hrs by MTT assay; assay type: functional, cell-based; conditions: PC-3, 72 h; outline: as §2
[21] = Antiproliferative activity against human Caov3 cells after 72 hrs by MTT assay; assay type: functional, cell-based; conditions: Caov-3, 72 h; outline: as §2
LNCaP [22] = assay: Antiproliferative activity against human LNCAP cells after 72 hrs by MTT assay; assay type: functional, cell-based; outline: as §2
DU-145 [23] = assay: Antiproliferative activity against human DU145 cells after 72 hrs by MTT assay; assay type: functional, cell-based; conditions: DU-145, 72 h; outline: as §2
NCI/ADR-RES [24] = assay: Antiproliferative activity against human NCI/ADR-RES cells at 20 uM after 72 hrs by MTT assay in presence of N-acetylcysteine; assay type: functional; outline: as §3
[25] = Antiproliferative activity against human […] cells after 72 hrs by MTT assay; assay type: functional, cell-based; outline: as §2
LNCaP [26] = assay: Increase of cleaved caspase-9 level in human LNCAP cells at 3 uM after 24 hrs by Western blot analysis; assay type: functional, cell-based
Outline: (§5)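 LNCaP cells were treated for 24 h, then lysed. Equal protein was run on 12% SDS-PAGE and blotted to PVDF. Membranes were blocked 1 h in 5% skim milk/TBS-0.1% Tween and probed overnight at 4 °C with anti-p53 or anti-caspase-9. A secondary antibody and ECL detection followed, with GAPDH as loading control.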

LNCaP [27] = assay: Up-regulation of p53 expression in human LNCAP cells at 3 uM after 24 hrs by Western blot analysis; assay type: functional, cell-based; outline: as §5
NCI/ADR-RES [28] = assay: Cell cycle arrest in human NCI/ADR-RES cells assessed as accumulation at G2/M phase at 10 uM after 24 hrs using propidium iodide staining by flow cytometry (reference value: 35%); assay type: functional
NCI/ADR-RES [29] = assay: Inhibition of colony formation in human NCI/ADR-RES cells at 1 uM after 24 hrs; assay type: functional, cell-based; outline: as §4
NCI/ADR-RES [30] = assay: Cell cycle arrest in human NCI/ADR-RES cells assessed as accumulation at S phase at 10 uM after 24 hrs using propidium iodide staining by flow cytometry (reference value: 14%); assay type: functional
NCI/ADR-RES [31] = assay: Cell cycle arrest in human NCI/ADR-RES cells assessed as accumulation at G0/G1 phase at 10 uM after 24 hrs using propidium iodide staining by flow cytometry (reference value: 51%); assay type: functional
NCI/ADR-RES [32] = assay: Ratio of doxorubicin IC50 to compound IC50 for human NCI/ADR-RES cells; assay type: functional

IC50 (OVCAR-8 [13])	IC50 (BXPC-3 [14])	IC50 (U2OS [16])	IC50 (MIA PaCa-2 [19])	IC50 (PC-3 [20])	Structure (SMILES)	inhibition at 20 µM (NCI/ADR-RES [1])	inhibition at 20 µM (U2OS [2])	inhibition at 20 µM (LNCaP [3])	inhibition at 20 µM (MIA PaCa-2 [4])	inhibition at 20 µM (DU-145 [5])	inhibition at 20 µM (PC-3 [6])	inhibition at 20 µM [7]	inhibition at 20 µM (BXPC-3 [8])	inhibition at 20 µM [9]	inhibition (OVCAR-8 [10])	inhibition at 20 µM (OVCAR-8 [11])	inhibition (OVCAR-8 [12])	inhibition at 20 µM (NCI/ADR-RES [15])	IC50 (NCI/ADR-RES [17])	IC50 [21]	further results
					Cc1ccc(S(=O)(=O)Oc2ccc(OCCOCCOCCO)c3c2C(=O)c2ccccc2C3=O)cc1	20.4%	44.2%	24.5%	53.4%	16.8%	16.6%	47.3%	15.3%	46.9%	Active	13.1%					
8000 nM	600 nM	4500 nM	1900 nM	8000 nM	COc1ccc(CNc2ccc(OS(=O)(=O)c3ccc(C)cc3)c3c2C(=O)c2ccccc2C3=O)cc1	77.8%	59.8%	78.7%	81.4%	62.2%	46.2%	83.1%	91.5%	53.3%	Active	58.2%	Active	> 60%	1200 nM	1800 nM	inhibition (NCI/ADR-RES [18]): Dose-dependent effect; IC50 (LNCaP [22]): 900 nM; IC50 (DU-145 [23]): 2200 nM; inhibition at 20 µM (NCI/ADR-RES [24]): > 60%; IC50 [25]: > 20000 nM
4400 nM	2400 nM	4800 nM	4500 nM	> 20000 nM	Cc1ccc(S(=O)(=O)Oc2ccc(NCc3ccc(Cl)cc3)c3c2C(=O)c2ccccc2C3=O)cc1	80.4%	66.1%	79.9%	80.6%	69.1%	81.2%	84.6%	85.2%	63.5%	Active	64.4%	Active	> 60%	2200 nM	2500 nM	inhibition (NCI/ADR-RES [18]): Dose-dependent effect; IC50 (LNCaP [22]): 2400 nM; IC50 (DU-145 [23]): 6500 nM; inhibition at 20 µM (NCI/ADR-RES [24]): > 60%; IC50 [25]: 4000 nM
					Cc1ccc(S(=O)(=O)Oc2ccc(OCCOCCO)c3c2C(=O)c2ccccc2C3=O)cc1	15.3%	43%	26.7%	35.9%	9%	9.9%	42.7%	14.5%	31.4%	Active	8.5%	Active				
					Cc1ccc(S(=O)(=O)Oc2ccc(OCCOCCOCCOCCO)c3c2C(=O)c2ccccc2C3=O)cc1	1.7%	41.9%	40.3%	29.5%	21.6%	23.7%	48.2%	11.8%	47.8%		5.5%					
					O=C1c2ccccc2C(=O)c2c(OCCOCCOCCO)ccc(OCCOCCOCCO)c21	41.5%	11.1%	38.2%	36.1%	17.7%	16.4%	16.3%	17.5%	6.4%		37.4%					
600 nM	400 nM	300 nM	< 100 nM	1000 nM	COc1cccc2c1C(=O)c1c(O)c3c(c(O)c1C2=O)C[C@@](O)(C(=O)CO)C[C@@H]3O[C@H]1C[C@H](N)[C@H](O)[C@H](C)O1 [DOXORUBICIN]	41%	90%	85.8%	88.1%	80.6%	6.9%	92.6%	96.2%	83.5%	Active	86%	Active	21%	> 20000 nM	< 100 nM	Activity (LNCaP [26]): Active; Activity (LNCaP [27]): Active; IC50 (LNCaP [22]): 200 nM; IC50 (DU-145 [23]): 200 nM; inhibition at 20 µM (NCI/ADR-RES [24]): 13%; IC50 [25]: 1500 nM
3500 nM	1800 nM	2800 nM	2700 nM	6500 nM	Cc1ccc(S(=O)(=O)Oc2ccc(NCc3ccc(N)cc3)c3c2C(=O)c2ccccc2C3=O)cc1	80.5%	92.3%	88.9%	91.1%	87.2%	75.8%	85.7%	94%	75.1%	Active	85.4%	Active	> 60%	800 nM	2500 nM	inhibition at 10 µM (NCI/ADR-RES [28]): 55%; inhibition (NCI/ADR-RES [29]): Active; inhibition at 10 µM (NCI/ADR-RES [30]): 25%; Activity (LNCaP [26]): Active; IC50 (NCI/ADR-RES [18]): 500 nM; inhibition (NCI/ADR-RES [18]): Dose-dependent effect; Activity (LNCaP [27]): inactive; inhibition at 10 µM (NCI/ADR-RES [31]): 30%; IC50 (LNCaP [22]): 400 nM; IC50 (DU-145 [23]): 5400 nM; Ratio IC50 (NCI/ADR-RES [32]): > 25; inhibition at 20 µM (NCI/ADR-RES [24]): > 60%; IC50 [25]: 3800 nM
					O=C1c2ccccc2C(=O)c2c(OCCOCCO)ccc(OCCOCCO)c21	46.4%	32.4%	46.9%	31.1%	10%	10.6%	7.3%	23.1%	44.3%		3.4%					
